Measurements as given in ChEMBL document CHEMBL1137338, “Effects of substitution on 9-(3-bromo-4-fluorophenyl)-5,9-dihydro-3H,4H-2,6-dioxa-4- azacyclopenta[b]naphthalene-1,8-dione, a dihydropyridine ATP-sensitive potassium channel opener” (J Med Chem, 2006).

Tests used:
[1] = target: T1, Sulfonylurea receptor 2, Kir6.2 (Homo sapiens) (UniProt Q14654+O60706); experiment: Ability to open human urinary bladder Kir6.2 containing SUR2B in Ltk cells by FLIPR assay relative to P1075; type: functional, cell-based
Procedure, shortened: (§1)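 Ltk- cells stably transfected with the Kir6.2/SUR2B exon 17- splice variant. Membrane potential was followed with DiBAC dye in a 96-well cell-based kinetic fluorescence (FLIPR) assay. The highest concentration tested was 10 µM. Each compound's maximal fluorescence response was expressed as % of the response to the reference opener.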

[2] = target: Sulfonylurea receptor 2, Kir6.2 (Homo sapiens, UniProt O60706+Q14654); experiment: Ability to open human urinary bladder Kir6.2 channel containing SUR2B in Ltk cells by FLIPR assay; type: functional, cell-based; procedure, shortened: as §1
[3] = target: T1, Sulfonylurea receptor 2, Kir6.2 (Homo sapiens); experiment: Activity against pig bladder KATP channel opening assessed as ability to relax field-stimulated pig detrusor relative to P1075; type: functional; conditions: Sus scrofa; target entry is the homologue from another species

Sequence of Sulfonylurea receptor 2, Kir6.2 (Q14654 whole entry): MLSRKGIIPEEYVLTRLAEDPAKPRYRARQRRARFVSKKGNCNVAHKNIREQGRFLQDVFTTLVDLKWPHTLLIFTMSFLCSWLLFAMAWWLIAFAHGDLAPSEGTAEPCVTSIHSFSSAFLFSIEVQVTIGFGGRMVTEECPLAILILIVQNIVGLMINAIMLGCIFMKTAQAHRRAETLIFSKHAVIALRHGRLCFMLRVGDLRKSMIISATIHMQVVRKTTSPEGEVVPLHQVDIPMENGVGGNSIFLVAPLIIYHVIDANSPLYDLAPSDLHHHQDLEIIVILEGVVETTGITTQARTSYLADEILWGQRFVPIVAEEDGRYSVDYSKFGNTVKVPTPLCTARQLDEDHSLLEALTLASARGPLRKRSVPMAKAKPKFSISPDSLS
Sequence of Sulfonylurea receptor 2, Kir6.2 (O60706 whole entry): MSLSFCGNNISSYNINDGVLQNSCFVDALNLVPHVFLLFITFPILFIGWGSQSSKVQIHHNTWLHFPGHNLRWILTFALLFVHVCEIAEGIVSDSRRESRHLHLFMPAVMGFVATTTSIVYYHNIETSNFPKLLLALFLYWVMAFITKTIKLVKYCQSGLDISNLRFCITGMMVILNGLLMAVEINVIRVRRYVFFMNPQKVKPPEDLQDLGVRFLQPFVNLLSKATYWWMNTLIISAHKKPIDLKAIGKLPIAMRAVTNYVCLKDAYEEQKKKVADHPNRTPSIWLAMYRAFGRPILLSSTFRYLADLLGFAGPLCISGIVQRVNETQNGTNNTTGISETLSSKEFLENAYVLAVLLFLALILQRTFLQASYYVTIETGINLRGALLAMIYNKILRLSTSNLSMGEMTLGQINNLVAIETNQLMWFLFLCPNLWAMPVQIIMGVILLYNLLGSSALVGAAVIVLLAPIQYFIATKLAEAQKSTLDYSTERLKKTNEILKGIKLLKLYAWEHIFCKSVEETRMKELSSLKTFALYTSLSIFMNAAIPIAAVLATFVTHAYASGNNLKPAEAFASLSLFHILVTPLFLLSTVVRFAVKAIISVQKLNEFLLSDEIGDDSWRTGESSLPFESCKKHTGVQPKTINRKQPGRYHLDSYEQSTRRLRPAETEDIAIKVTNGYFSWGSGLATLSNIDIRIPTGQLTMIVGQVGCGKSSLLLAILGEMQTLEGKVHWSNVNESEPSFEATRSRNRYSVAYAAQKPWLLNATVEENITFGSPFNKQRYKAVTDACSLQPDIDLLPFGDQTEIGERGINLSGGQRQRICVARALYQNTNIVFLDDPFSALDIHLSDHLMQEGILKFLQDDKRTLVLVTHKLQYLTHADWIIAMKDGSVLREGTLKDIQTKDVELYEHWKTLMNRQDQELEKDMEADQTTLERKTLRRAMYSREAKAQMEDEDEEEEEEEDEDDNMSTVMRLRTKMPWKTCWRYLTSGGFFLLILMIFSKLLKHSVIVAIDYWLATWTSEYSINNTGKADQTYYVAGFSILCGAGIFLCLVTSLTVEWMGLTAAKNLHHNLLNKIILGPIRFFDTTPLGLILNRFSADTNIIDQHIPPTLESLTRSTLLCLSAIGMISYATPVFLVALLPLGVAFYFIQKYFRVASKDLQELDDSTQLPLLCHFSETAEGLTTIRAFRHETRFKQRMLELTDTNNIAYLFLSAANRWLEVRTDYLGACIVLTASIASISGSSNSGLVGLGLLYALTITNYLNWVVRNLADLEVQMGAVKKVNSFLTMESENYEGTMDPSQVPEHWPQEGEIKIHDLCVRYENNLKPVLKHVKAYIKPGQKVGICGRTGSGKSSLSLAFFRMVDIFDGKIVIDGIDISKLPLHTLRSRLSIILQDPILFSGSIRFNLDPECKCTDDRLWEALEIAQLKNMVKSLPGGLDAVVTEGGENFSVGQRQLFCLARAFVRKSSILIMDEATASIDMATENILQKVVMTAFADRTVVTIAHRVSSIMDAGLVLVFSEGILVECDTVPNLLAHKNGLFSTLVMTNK

Row | SMILES | Efficacy [1] [%] | EC50 [2] [nM] | Efficacy [3] [%]
1 | CC1(C)OCC2=C(C1=O)C(c1ccc(F)c(Br)c1)C1=C(O)C(C)(C)OCC1=N2 (stereo not drawn) | 61 | 3890 | 
2 | CC1(C)OCC(=O)C2=C1N=C1COC(O)=C1C2c1ccc(F)c(Br)c1 (stereo not drawn) | 73 | 120 | 
3 | O=C1CCCC2=C1[C@H](c1ccc(F)c(Br)c1)C1=C(CCS1(=O)=O)N2 | 90 | 158 | 
4 | C[C@@H]1C2=C(C(=O)N1C)[C@H](c1ccc(F)c(Br)c1)C1=C(O)COCC1=N2 (relative stereo) | 92 | 316 | 
5 | CC[C@H]1OCC(=O)C2=C1N=C1COC(O)=C1[C@@H]2c1ccc(F)c(Br)c1 (relative stereo) | 90 | 18.2 | 
6 | CC[C@@H]1OCC(=O)C2=C1N=C1COC(O)=C1[C@@H]2c1ccc(F)c(Br)c1 (relative stereo) | 74 | 933 | 
7 | CC[C@@H]1OC(O)=C2C1=NC1=C(C(=O)C(C)(C)OC1)[C@H]2c1ccc(F)c(Br)c1 (relative stereo) | 105 | 14.5 | 
8 | C[C@@H]1OC(=O)C2=C1NC1=C([C@H]2c2ccc(F)c(Br)c2)S(=O)(=O)CC1 (relative stereo) | 93 | 135 | 
9 | C[C@H]1OC(=O)C2=C1NC1=C([C@H]2c2ccc(F)c(Br)c2)S(=O)(=O)CCC1 (relative stereo) | 99 | 224 | 
10 | CCCC[C@@H]1OC(O)=C2C1=NC1=C(C(=O)COC1)[C@H]2c1ccc(F)c(Br)c1 (relative stereo) | 67 | 29.5 | 
11 | COC[C@@H]1OC(O)=C2C1=NC1=C(C(=O)COC1)[C@H]2c1ccc(F)c(Br)c1 (relative stereo) | 100 | 9.77 | 
12 | CC[C@@H]1OC(O)=C2C1=NC1=C(C(=O)COC1(C)C)[C@H]2c1ccc(F)c(Br)c1 (relative stereo) | 59 | 1740 | 
13 | CC[C@H]1OC(O)=C2C1=NC1=C(C(=O)OC1)[C@H]2c1ccc(F)c(Br)c1 (relative stereo) | 74 | 72.4 | 
14 | CC[C@@H]1OCC2=C(C1=O)[C@@H](c1ccc(F)c(Br)c1)C1=C(O)OCC1=N2 (stereo in doubt; 10a) | 83 |  | 86
15 | CC[C@@H]1OCC2=C(C1=O)[C@@H](c1ccc(F)c(Br)c1)C1=C(O)OCC1=N2 (stereo in doubt; 10b) | 46 |  | 95
16 | C[C@@H]1OC(O)=C2C1=NC1=C(C(=O)COC1)[C@H]2c1ccc(F)c(Br)c1 (stereo in doubt; 17a) | 105 |  | 97
17 | CC(C)C[C@H]1OC(O)=C2C1=NC1=C(C(=O)COC1)[C@H]2c1ccc(F)c(Br)c1 (stereo in doubt; 31b) | 59 |  | 35
18 | CC[C@H]1OC(O)=C2C1=NC1=C(C(=O)C(C)(C)OC1)[C@H]2c1ccc(F)c(Br)c1 (stereo in doubt; 36a) | 89 |  | 
19 | CCC[C@H]1OC(O)=C2C1=NC1=C(C(=O)COC1)[C@H]2c1ccc(F)c(I)c1 (stereo in doubt; 41a) | 81 |  | 
20 | CCC[C@H]1OC(O)=C2C1=NC1=C(C(=O)COC1)[C@H]2c1ccc(Cl)c(Cl)c1 (stereo in doubt; 42b) | 62 |  | 
21 | CCC[C@H]1OC(O)=C2C1=NC1=C(C(=O)COC1)[C@H]2c1ccc(Cl)c(Br)c1 (stereo in doubt; 43b) | 99 |  | 
22 | CCC[C@H]1OC(O)=C2C1=NC1=C(C(=O)COC1)[C@H]2c1ccc(Br)c(Cl)c1 (stereo in doubt; 44a) | 121 |  | 
23 | CCC[C@H]1OC(O)=C2C1=NC1=C(C(=O)COC1)[C@H]2c1ccc(Br)c(Br)c1 (stereo in doubt; 45a) | 104 |  | 
24 | CCC[C@H]1OC(O)=C2C1=NC1=C(C(=O)COC1)[C@H]2c1ccc(C)c(Br)c1 (stereo in doubt; 46a) | 81 |  | 
25 | CCC[C@H]1OC(O)=C2C1=NC1=C(C(=O)COC1)[C@H]2c1ccc(C)c(Br)c1 (stereo in doubt; 46b) | 87 |  | 
26 | CC[C@@H]1OCC(O)=C2C1=NC1=C(C(=O)COC1)[C@H]2c1ccc(F)c(Br)c1 (stereo in doubt; 70b) | 94 |  | 
27 | CC[C@H]1OCC(O)=C2C1=NC1=C(C(=O)COC1)[C@H]2c1ccc(F)c(I)c1 (stereo in doubt; 73a) | 69 |  | 
28 | CC[C@H]1OCC(O)=C2C1=NC1=C(C(=O)COC1)[C@H]2c1ccc(Cl)c(Br)c1 (stereo in doubt; 75a) | 89 |  | 
29 | CC[C@H]1OCC(O)=C2C1=NC1=C(C(=O)COC1)[C@H]2c1ccc(C)c(Br)c1 (stereo in doubt; 78a) | 94 |  | 
30 | CC[C@H]1OCC(O)=C2C1=NC1=C(C(=O)COC1)[C@H]2c1ccc(C)c(Br)c1 (stereo in doubt; 78b) | 56 |  | 

Further lines, results first:

Row | Efficacy [1] [%] | EC50 [2] [nM] | Efficacy [3] [%] | SMILES
31 | 71 | 324 |  | CC[C@@H]1OC(O)=C2C1=NC1=C(C(=O)OCC1)[C@H]2c1ccc(F)c(Br)c1
32 | 42 | 13800 |  | CCC1(CC)OCC2=NC3=C(C(=O)COC3)C(c3ccc(F)c(Br)c3)C2=C1O (stereo not drawn)
33 | 96 | 17 |  | CC1(C)OCC2=NC3=C(C(=O)COC3)C(c3ccc(F)c(Br)c3)C2=C1O (stereo not drawn)
34 | 77 | 26.9 |  | CC1(C)OC(O)=C2C1=NC1=C(C(=O)COC1)C2c1ccc(F)c(Br)c1 (stereo not drawn)
35 |  |  | 38 | CC[C@H]1OC(O)=C2C1=NC1=C(C(=O)CSC1)[C@H]2c1ccc(F)c(Br)c1
36 | 97 | 1020 |  | CC[C@H]1OCC2=C(C1=O)[C@@H](c1ccc(F)c(Br)c1)C1=C(O)OCC1=N2 (racemic)
37 | 88 | 1.17 |  | CC[C@@H]1CC(O)=C2C1=NC1=C(C(=O)COC1)[C@H]2c1ccc(F)c(Br)c1 (relative stereo)
38 | 54 | 5010 |  | CC[C@H]1OC(O)=C2C1=NC1=C(C(=O)OCC1)[C@H]2c1ccc(F)c(Br)c1 (relative stereo)
39 | 74 | 155 |  | CC[C@@H]1OC(O)=C2C1=NC1=C(C(=O)CSC1)[C@H]2c1ccc(F)c(Br)c1 (relative stereo)
40 | 102 | 2.75 |  | C[C@H]1C2=C(C(=O)N1C)[C@H](c1ccc(F)c(Br)c1)C1=C(COCC1=O)N2 (relative stereo)
41 | 94 | 6.03 |  | CC[C@@H]1OC(O)=C2C1=NC1=C(C(=O)OC1)[C@H]2c1ccc(F)c(Br)c1 (relative stereo)
42 | 86 | 407 |  | C[C@H]1OC(=O)C2=C1NC1=C([C@H]2c2ccc(F)c(Br)c2)S(=O)(=O)CC1 (relative stereo)
43 | 102 | 56.2 |  | C[C@@H]1OC(=O)C2=C1NC1=C([C@H]2c2ccc(F)c(Br)c2)S(=O)(=O)CCC1 (relative stereo)
44 | 73 | 102 |  | C[C@@H]1OCC(=O)C2=C1N=C1COC(O)=C1[C@@H]2c1ccc(F)c(Br)c1 (relative stereo)
45 | 83 | 251 |  | CC[C@H]1OC(O)=C2C1=NC1=C(C(=O)CCC1)[C@H]2c1ccc(F)c(Br)c1 (relative stereo)
46 | 87 | 56.2 |  | CC[C@@H]1OC(O)=C2C1=NC1=C(C(=O)CCC1)[C@H]2c1ccc(F)c(Br)c1 (relative stereo)
47 | 96 | 1.82 |  | C[C@H]1OCC(=O)C2=C1N=C1COC(O)=C1[C@@H]2c1ccc(F)c(Br)c1 (relative stereo)

Row | Efficacy [1] [%] | EC50 [2] [nM] | Efficacy [3] [%] | SMILES
48 | 54 |  | 94 | CC[C@H]1OC(O)=C2C1=NC1=C(C(=O)COC1)[C@H]2c1ccc(F)c(Br)c1 (stereo in doubt; 21a)
49 | 77 |  |  | CC[C@H]1OC(O)=C2C1=NC1=C(C(=O)COC1(C)C)[C@H]2c1ccc(F)c(Br)c1 (stereo in doubt; 38a)
50 | 74 |  |  | CCC[C@H]1OC(O)=C2C1=NC1=C(C(=O)COC1)[C@H]2c1ccc(F)c(Cl)c1 (stereo in doubt; 39a)
51 | 94 |  | 86 | CCC[C@H]1OC(O)=C2C1=NC1=C(C(=O)COC1)[C@H]2c1ccc(F)c(I)c1 (stereo in doubt; 41b)
52 | 87 |  |  | CCC[C@H]1OC(O)=C2C1=NC1=C(C(=O)COC1)[C@H]2c1ccc(Cl)c(Cl)c1 (stereo in doubt; 42a)
53 | 90 |  |  | CCC[C@H]1OC(O)=C2C1=NC1=C(C(=O)COC1)[C@H]2c1ccc(Cl)c(Br)c1 (stereo in doubt; 43a)
54 | 92 |  |  | CCC[C@H]1OC(O)=C2C1=NC1=C(C(=O)COC1)[C@H]2c1ccc(Br)c(Cl)c1 (stereo in doubt; 44b)
55 | 108 |  |  | CCC[C@H]1OC(O)=C2C1=NC1=C(C(=O)COC1)[C@H]2c1ccc(Br)c(Br)c1 (stereo in doubt; 45b)
56 | 87 |  |  | CC[C@@H]1OCC(O)=C2C1=NC1=C(C(=O)COC1)[C@H]2c1ccc(F)c(Br)c1 (stereo in doubt; 70a)
57 | 66 |  |  | CC[C@H]1OCC(O)=C2C1=NC1=C(C(=O)COC1)[C@H]2c1ccc(F)c(Cl)c1 (stereo in doubt; 72a)
58 | 53 |  |  | CC[C@H]1OCC(O)=C2C1=NC1=C(C(=O)COC1)[C@H]2c1ccc(F)c(I)c1 (stereo in doubt; 73b)
59 | 118 |  |  | CC[C@H]1OCC(O)=C2C1=NC1=C(C(=O)COC1)[C@H]2c1ccc(Cl)c(Cl)c1 (stereo in doubt; 74a)
60 | 54 |  |  | CC[C@H]1OCC(O)=C2C1=NC1=C(C(=O)COC1)[C@H]2c1ccc(Cl)c(Br)c1 (stereo in doubt; 75b)
61 | 76 |  |  | CC[C@H]1OCC(O)=C2C1=NC1=C(C(=O)COC1)[C@H]2c1ccc(Br)c(Cl)c1 (stereo in doubt; 76a)
62 | 120 |  |  | CC[C@H]1OCC(O)=C2C1=NC1=C(C(=O)COC1)[C@H]2c1ccc(Br)c(Br)c1 (stereo in doubt; 77a)
63 | 104 |  |  | CC[C@H]1OCC(O)=C2C1=NC1=C(C(=O)COC1)[C@H]2c1ccc(Br)c(Br)c1 (stereo in doubt; 77b)
